# Only some compounds are listed: those with a hit (about 8.2% of all), similar ones and a draw of the others.
# RORA act: activators of human nuclear receptor RORA | P35398 | CHO-K1 Gal4-RORA LBD luciferase reporter, luminescence; percent increase over mock-subtracted basal signal | activation, % at 10 µM | 1.5% of 65,000 active | AID 560;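 active means activation above the mean of all tested compounds plus 3 SD, cut at about 49% in these data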
# HePTP inh: inhibitors of human HePTP phosphatase; P35236; recombinant HePTP phosphatase activity, OD absorbance; inhibition, % at 20 µM; 0.64% of 110,000 active; AID 521; in the data active means inhibition above about 50%
# SF-1 act: activators of human nuclear receptor SF-1; Q13285; CHO-K1 Gal4-SF-1 LBD luciferase reporter; % increase over DMSO SF-1-specific signal; activation, % at 10 µM; 1.9% of 65,000 active;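 active means activation above the mean activation of all tested compounds plus 3 SD, cut at about 50% in these data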
# Target sequence (Q13285 whole entry, looked up, the tested form may be a part): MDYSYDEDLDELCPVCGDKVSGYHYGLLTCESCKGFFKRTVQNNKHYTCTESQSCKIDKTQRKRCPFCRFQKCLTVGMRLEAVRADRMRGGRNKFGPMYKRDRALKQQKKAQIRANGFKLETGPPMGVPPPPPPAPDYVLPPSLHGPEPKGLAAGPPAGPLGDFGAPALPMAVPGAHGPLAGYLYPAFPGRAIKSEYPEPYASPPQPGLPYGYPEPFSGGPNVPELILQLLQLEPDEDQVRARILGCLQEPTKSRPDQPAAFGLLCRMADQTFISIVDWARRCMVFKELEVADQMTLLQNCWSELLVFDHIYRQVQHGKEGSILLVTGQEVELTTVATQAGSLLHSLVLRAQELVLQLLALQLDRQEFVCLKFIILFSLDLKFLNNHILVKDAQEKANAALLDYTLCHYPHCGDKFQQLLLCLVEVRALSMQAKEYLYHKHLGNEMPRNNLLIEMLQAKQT
#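 Material: Gal4–SF-1 LBD one-hybrid luciferase reporter in CHO-K1 cells | Amount: 4,000 cells per well | Compound dosing: 10 µM single point, 1% DMSO | Schedule: 20 h compound treatment, 37 °C | Measured by: SteadyLite luciferase luminescence | Evaluation: Percent activation versus DMSO | Control set: DMSO-treated SF-1-transfected cells as negative, DMSO-treated mock-transfected cells lacking SF-1 as background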
# M1 antag: antagonists of rat M1 muscarinic receptor; AID 628; 3.4% of 64,000 active; CHO-M1 cells, Fluo-4 calcium, ACh EC80 antagonist mode; stronger effect = lower value; P08482; B-score at 10 µM;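 active means calcium fluorescence response, raw or row-and-column corrected B-score, differing from the plate sample mean either way at a set confidence level, mostly lower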
# M1 agonist: M1 muscarinic receptor agonism; CHO-M1 cells, Fluo-4 calcium fluorescence, agonist mode; stronger effect = higher value; B-score at 10 µM; 3% of 64,000 active;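 active means fluorescence rise, raw or as B-score row- and column-corrected plate score, outside the 99.7% band of its plate's samples, either direction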
# D1 mod: D1 dopamine receptor (human) allosteric modulation. B-score at 10 µM. HEK293 D1, CRE-luciferase, dopamine EC30 potentiation; actives deviate in either direction. 5.9% of 58,000 active;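 active means luminescence count or its row- and column-corrected plate score outside the 99.7% band of the plate's sample wells, on either side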
# D1 mod confirm: confirmation of human D1 dopamine receptor allosteric modulators | shares compounds with D1 mod | 88% of 2,200 active | luminescence at 10 µM | HEK293 D1 CRE-luciferase, dopamine EC30 potentiation; stronger effect = higher value;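 active means luminescence in either of two replicates above the same-plate mean plus 3 SD of the low-dose dopamine control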
# D1 ag no DA: secondary test of D1 modulators: activity without dopamine. shares compounds with D1 mod. HEK293 D1 CRE-luciferase, luminescence, no dopamine; stronger effect = higher value. luminescence at 10 µM. 0.8% of 1,900 active; in the data active means luminescence above about 3900
# Isoprot counter: counter-screen for D1 modulators: isoproterenol response in HEK293 cells; calls only at 10 µM; AID 647; HEK293 D1 CRE-luciferase, isoproterenol EC30 counter-screen; shares compounds with D1 mod; 63% of 2,200 active;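 active means luminescence in either replicate above plate mean of wells with a partly effective reference agonist dose plus 3 SD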;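 further: isoproterenol raises cAMP through native beta-adrenoceptor Gs so signal bypasses D1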
# Hits are given with their value; 0 = inactive; - = not tested or not shown; + = active, no number.
SMILES,RORA act,HePTP inh,SF-1 act,M1 antag,M1 agonist,D1 mod,D1 mod confirm,D1 ag no DA,Isoprot counter
Nc1nc(C2CC2)c(Sc2sc(N)nc2C2CC2)s1,0,0,0,0,0,10,11736,0,+
O=C(C1CCCN(Cc2cccs2)C1)N1CCCCCC1 (stereo not drawn),0,0,0,0,0,0,-,-,-
C=CCSc1nc(N)c(C#N)c(-c2cccs2)c1C#N,-,0,-,-,-,-,-,-,-
c1ccc(Cc2nnc3sc(-c4ccc5c(c4)OCCO5)nn23)cc1,0,0,55,0,0,6.9,12856,0,+
O=C(NCC1CCCO1)c1nn2c(c1Cl)NC(c1ccco1)CC2C(F)(F)F (stereo not drawn),-,0,-,-,-,-,-,-,-
N#Cc1nc(-c2ccc(F)cc2)oc1NCc1cccc2c1OCO2,0,0,0,0,0,0,-,-,-
c1csc(-c2nn3c(Cn4nnc5ccccc54)nnc3s2)c1,0,0,0,0,0,5.6,9180,0,0
Cc1cccc(-c2cc3nc4c(c(N5CCCC(O)C5)n3n2)CCC4)c1 (stereo not drawn),0,0,0,0,0,8.4,18448,0,+
Cc1ccc(C(=O)Nc2cccc3nsnc23)cc1,-,0,-,-,-,-,-,-,-
Cc1nc(N2CCC(C)CC2)c2oc3ccccc3c2n1,0,0,0,0,0,-,-,-,-
Cc1cc2n(n1)C(c1ccsc1)Nc1ccccc1-2 (stereo not drawn),0,0,0,0,0,14,15520,-,+
C=C(C)COc1ccc(-c2[nH]ncc2Oc2cccc(OC)c2)c(O)c1,0,0,0,0,0,0,-,-,-
COc1cc2[nH]c(=O)n(CCCC(=O)N3CC=C(c4ccccc4)CC3)c(=O)c2cc1OC,0,0,0,0,0,-,-,-,-
Clc1ccc(Cc2nn3c(Cn4nnc5ccccc54)nnc3s2)cc1,0,0,0,0,0,5.3,9044,0,+
Cc1nc2nc(C)c(CCC(=O)NCCCN3CCN(c4cccc(Cl)c4)CC3)c(C)n2n1,0,0,0,0,0,0,-,-,-
Cc1c(C(=O)O/N=C(\N)Cc2ccc(Cl)cc2Cl)cccc1[N+](=O)[O-],-,0,-,-,-,-,-,-,-
COc1ccc(CNC(=O)c2c(O)c3cccc4c3n(c2=O)CCC4)cc1OC,0,0,0,0,0,6.25,10888,0,+
CCOC(=O)CSc1nc2c(sc(=S)n2Cc2ccco2)c(=O)n1-c1ccccc1,0,0,0,0,0,4.5,8252,0,0
N#CC1=C(N)Oc2nc(-c3ccccc3)[nH]c2C1c1cccnc1 (stereo not drawn),0,0,0,0,0,5.14,8448,0,0
CCOc1ccc(Cc2nc(-c3nonc3N)no2)cc1OCC,0,0,0,0,0,7.7,13988,0,+
CCCSc1nc2c(c(=O)n1CC)SC(C)C2 (stereo not drawn),0,0,0,0,0,4.65,10748,0,+
CCC(C)NC(=O)CS(=O)Cc1nc(-c2cccc(C)c2)oc1C (stereo not drawn),0,0,0,0,0,4.5,0,0,0
CC1(C)C(c2cccs2)=NC(c2ccccc2)N1O (stereo not drawn),0,0,0,0,0,3.6,9348,-,+
c1ccc(-c2nc(NC3CC3)nc(-n3ccnc3)n2)cc1,0,0,0,0,0,11,26636,0,+
Cc1ccc2nc(Nc3ccccc3)c(/C=N/O)c(=O)n2c1,0,0,0,0,0,10,17088,0,+
SMILES,RORA act,HePTP inh,SF-1 act,M1 antag,M1 agonist,D1 mod,D1 mod confirm,D1 ag no DA,Isoprot counter
CCSc1nnc2c(n1)OC1(CCCC1)Nc1ccccc1-2,0,0,0,0,0,6.6,15136,0,+
CCC(C)NC(=O)C1CCN(c2nc(C)cc(C)n2)CC1 (stereo not drawn),0,0,0,0,0,0,-,-,-
CC(C)(C)C(=O)/C=C(\N)c1ccncc1,0,0,0,0,0,0,-,-,-
COc1ccc(-c2nc(CS(=O)(=O)CC(=O)NCCc3cc(OC)ccc3OC)c(C)o2)cc1,0,0,0,0,0,0,-,-,-
O=c1c2c(-c3ccco3)csc2nc(SCc2cn3cccnc3n2)n1-c1ccccc1,0,0,0,0,0,8.44,15872,0,+
Cc1ccc(NC(CC(=O)c2ccccc2)c2ccc(F)cc2)cc1 (stereo not drawn),-,0,-,-,-,-,-,-,-
COc1ccc(S(=O)(=O)Nc2ccc(C#N)cc2)cc1,-,0,-,-,-,-,-,-,-
Brc1ccc(-c2noc(CCc3ccccc3)n2)o1,0,0,0,0,0,-,-,-,-
COc1ccc(C2=C/C(=C\c3ccc(OC)c([N+](=O)[O-])c3)C(=O)O2)cc1,-,0,-,-,-,-,-,-,-
CCCc1nnc2n1N=C(c1ccc(OC)c(OC)c1)CS2,0,0,0,0,0,26,22008,-,+
COc1cccc(Oc2cnc(N)nc2-c2ccc(OC)cc2O)c1,0,0,0,0,0,15,22464,0,+
COC(=O)c1ccc(COc2nc(C)cc(C)c2C#N)o1,0,0,0,0,0,3.6,11580,0,0
Cc1nc(CSc2nc3[nH]ncc3c(=O)n2-c2ccccc2)cs1,0,0,0,0,0,4.6,12732,0,+
COc1ccc(CCN(C)C(=O)CSc2nccn2C)cc1OC,0,0,0,0,0,4.47,9340,-,0
CCCCCCn1c(SCCCC)nc2c1c(=O)[nH]c(=O)n2C,0,0,0,0,0,10.9,26000,0,+
CCCn1c2c(c(O)c(C(=O)Nc3ccc(C)cn3)c1=O)CCCC2,0,0,0,0,0,0,-,-,-
CC(=Nc1ccc(C)cc1)c1c(O)n(C)c(=O)n(C)c1=O,-,0,-,-,-,-,-,-,-
O=C(Nc1cccnc1)c1ccccc1Oc1ccccc1,0,0,0,0,0,6.3,15336,0,+
CCOC(=O)Nc1ccc2c(c1)N(C(=O)CCN)c1ccccc1S2,-,0,-,-,-,-,-,-,-
Cc1ccc(-c2csc(NC(=O)C3C4CCC(C4)C3C(=O)O)n2)c(C)c1 (stereo not drawn),-,0,-,-,-,-,-,-,-
CCn1cc(C(=O)OCc2ccccc2)c(=O)c2ccc(C)nc21,0,0,0,0,0,5.9,9156,0,0
O=C(O)CC1Sc2ccccc2NC1=O (stereo not drawn),0,0,0,0,0,0,-,-,-
C=CCN1C(c2ccccc2)=CS/C1=C(\C#N)c1nnc2n1CCCCC2,0,0,0,0,0,0,-,-,-
COc1ccccc1C(c1nnnn1Cc1ccccc1)N1CCN(c2nc3ccccc3s2)CC1 (stereo not drawn),0,0,0,0,0,0,-,-,-
CCCc1cc2c(c(NC(C)=O)n1)c(=O)oc1ccccc12,0,0,0,0,0,7.87,21272,0,+
COc1ccc(C(=O)Nc2cc([N+](=O)[O-])ccc2C)cc1OC,-,0,-,-,-,-,-,-,-

# Source: PubChem BioAssay
